Reference: ChEMBL document CHEMBL1128306, “Design, synthesis, and evaluation of A/C/D-ring analogs of the fungal metabolite K-76 as potential complement inhibitors” (J Med Chem, 1995)

Legend:
T-cell = assay: Inhibitory activity against lectin-stimulated T cell proliferation; type: functional, cell-based
Homo sapiens [1] = species: Homo sapiens; assay: Inhibitory activity against mitogen-stimulated PBL proliferation; type: functional
[2] = Inhibitory activity against hemolysis of antibody-sensitized sheep erythrocytes using human serum as complementary source in multiple assay; type: functional
Outline: (§1)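 Antibody-sensitized sheep erythrocytes were exposed to compounds and to human serum in 0.1 M HEPES, 0.15 N NaCl, pH 7.4. Serum dilution was pre-set to lyse 80–90% of cells. Incubation 60 min at 37 °C, then centrifugation and supernatant A410 for hemoglobin release. Triplicate controls without serum were subtracted. Inhibition is relative to the no-compound sample.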

[3] = Inhibitory activity against hemolysis (complement-mediated erythrocyte lysis) of antibody-sensitized sheep erythrocytes using human serum as complementary source; type: functional; outline: as §1
[4] = Inhibitory activity against C5a production by activated human serum complement; type: functional
Outline: (§2)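 Human serum aliquots (400 μL) equilibrated at 37 °C with varying compound concentrations in 0.1 M Hepes, 0.15 N NaCl, pH 7.4. Complement activated with heat-aggregated IgG at 14 mg/mL, 10 min at 37 °C. C3a[desArg] and C5a[desArg] were measured by radioimmunoassay. Triplicates were averaged. Fractional inhibition is relative to the no-compound sample and the background without aggregated IgG.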

Homo sapiens [5] = species: Homo sapiens; assay: Inhibitory activity against mitogen-stimulated PBL proliferation; Range 1.7-2.8 mM; type: functional
[6] = (§3) Compound was tested to inhibit the production of C5a relative to C3a; type: functional, Homo sapiens; outline: as §2
[7] = as §3; type: functional, Homo sapiens; outline: as §2; remark: listed apart in the source

| SMILES | inhibition (T-cell) | IC50 (Homo sapiens [1]) [mM] | IC50 [2] [mM] | IC50 ([3]; read-out: IC50) [mM] | IC50 [4] [mM] | IC50 [3] | IC50 (Homo sapiens [5]) [mM] | IC50 [6] [mM] | IC50 [7] [mM] |
| --- | --- | --- | --- | --- | --- | --- | --- | --- | --- |
| C[C@@H]1CCC2C(C)(C)[C@H](O)[C@H](O)C[C@]2(C)[C@@]12Cc1c(O)cc(C(=O)O)c(C=O)c1O2 (stereo not given in full) | Inhibit | 0.5 | 0.57 | 0.3 | 3 | – | – | – | – |
| CC1=CCC(C2(C)Cc3c(O)ccc(C(=O)O)c3O2)CC1 (stereo not given) | – | – | – | – | – | Less Effective | < 2.8 | – | – |
| COc1ccc(C(=O)O)c2c1CC(C)(C1CC=C(C)CC1)O2 (stereo not given) | – | – | – | – | – | – | < 2.8 | 6 | 8 |
